Measured values: ChEMBL document CHEMBL5724801, “EUbOPEN Chemogenomics Library - Multiplex” (2024)
Where “and” joins values, the source holds several entries; their conditions need not be identical. Equal entries are not always repeated.

Test system: U2OS
Assay: Multiplex assay against U2OS
Assay type: toxicity, cell-based
Details: human
In short: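 On a CQ1 microscope at 37°C and 5% CO2, live cells were imaged after compound addition. They had been stained at seeding with Hoechst33342, BioTracker Green Microtubule Cytoskeleton Dye, MitoTracker Red and Annexin V Alexa Fluor 680. CellPathfinder machine-learning gating assigned cells to Hoechst high-intensity objects or normal cells, normal cells to healthy, pyknosed or fragmented nuclei, and pyknosed cells to mitotic or apoptotic. Tubulin, mitochondrial-mass and membrane-permeability phenotypes are per cents of healthy-nucleus cells.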

[1] = 12 h, 1 µM, compound concentration 1 uM
[2] = 12 h, 10 µM, compound concentration 10 uM
[3] = 24 h, 1 µM, compound concentration 1 uM
[4] = 24 h, 10 µM, compound concentration 10 uM
[5] = 48 h, 1 µM, compound concentration 1 uM
[6] = 48 h, 10 µM, compound concentration 10 uM

S=C(NCCCc1c[nH]cn1)NCCCN(Cc1ccc(Cl)c(Cl)c1)c1ccc(Br)cn1
Population Apoptotic (%) [1]: 75% and 80%
Population Fragmented Nuclei (%) [1]: 27% and 20%
Population Healthy Nuclei (%) [1]: 63% and 68%
Population Hoechst High Intensity Objects (%) [1]: 2% and 3%
Population Membrane Permeable-Phenotype (%) [1]: 13% and 6%
Population Mitochondria Different-Phenotype (%) [1]: 2% and 9%
Population Mitotic Cells (%) [1]: 25% and 20%
Population Normal (%) [1]: 97% and 96%
Population Pyknosed Nuclei (%) [1]: 9% and 11%
Population Tubulin-Different-Phenotype (%) [1]: 6% and 1%
Total Cell Count [1]: 228 and 93
Population Apoptotic (%) [2]: 66% and 58%
Population Fragmented Nuclei (%) [2]: 27% and 24%
Population Healthy Nuclei (%) [2]: 46%
Population Hoechst High Intensity Objects (%) [2]: 6% and 0%
Population Membrane Permeable-Phenotype (%) [2]: 86% and 84%
Population Mitochondria Different-Phenotype (%) [2]: 26% and 60%
Population Mitotic Cells (%) [2]: 33% and 41%
Population Normal (%) [2]: 93% and 100%
Population Pyknosed Nuclei (%) [2]: 26% and 29%
Population Tubulin-Different-Phenotype (%) [2]: 83% and 89%
Total Cell Count [2]: 220 and 82
Population Apoptotic (%) [3]: 81% and 100%
Population Fragmented Nuclei (%) [3]: 22% and 30%
Population Healthy Nuclei (%) [3]: 69% and 65%
Population Hoechst High Intensity Objects (%) [3]: 3% and 1%
Population Membrane Permeable-Phenotype (%) [3]: 11% and 7%
Population Mitochondria Different-Phenotype (%) [3]: 3% and 5%
Population Mitotic Cells (%) [3]: 18% and 0%
Population Normal (%) [3]: 96% and 98%
Population Pyknosed Nuclei (%) [3]: 8% and 4%
Population Tubulin-Different-Phenotype (%) [3]: 9% and 3%
Total Cell Count [3]: 285 and 125
Population Apoptotic (%) [4]: 62% and 60%
Population Fragmented Nuclei (%) [4]: 33% and 29%
Population Healthy Nuclei (%) [4]: 38% and 40%
Population Hoechst High Intensity Objects (%) [4]: 5% and 2%
Population Membrane Permeable-Phenotype (%) [4]: 59% and 77%
Population Mitochondria Different-Phenotype (%) [4]: 17% and 32%
Population Mitotic Cells (%) [4]: 37% and 39%
Population Normal (%) [4]: 94% and 97%
Population Pyknosed Nuclei (%) [4]: 28% and 29%
Population Tubulin-Different-Phenotype (%) [4]: 54% and 64%
Total Cell Count [4]: 227 and 79
Population Apoptotic (%) [5]: 83% and 87%
Population Fragmented Nuclei (%) [5]: 17% and 28%
Population Healthy Nuclei (%) [5]: 74% and 60%
Population Hoechst High Intensity Objects (%) [5]: 1% and 0%
Population Membrane Permeable-Phenotype (%) [5]: 5%
Population Mitochondria Different-Phenotype (%) [5]: 3%
Population Mitotic Cells (%) [5]: 16% and 12%
Population Normal (%) [5]: 98% and 99%
Population Pyknosed Nuclei (%) [5]: 7% and 11%
Population Tubulin-Different-Phenotype (%) [5]: 2% and 3%
Total Cell Count [5]: 409 and 211
Population Apoptotic (%) [6]: 70% and 73%
Population Fragmented Nuclei (%) [6]: 43% and 50%
Population Healthy Nuclei (%) [6]: 8% and 15%
Population Hoechst High Intensity Objects (%) [6]: 21% and 15%
Population Membrane Permeable-Phenotype (%) [6]: 46% and 57%
Population Mitochondria Different-Phenotype (%) [6]: 20% and 42%
Population Mitotic Cells (%) [6]: 29% and 26%
Population Normal (%) [6]: 78% and 84%
Population Pyknosed Nuclei (%) [6]: 47% and 33%
Population Tubulin-Different-Phenotype (%) [6]: 26% and 57%
Total Cell Count [6]: 230 and 105

CCCCC(=O)N(Cc1ccc(-c2ccccc2-c2nnn[nH]2)cc1)[C@H](C(=O)O)C(C)C
Population Apoptotic (%) [1]: 85% and 100%
Population Fragmented Nuclei (%) [1]: 28% and 15%
Population Healthy Nuclei (%) [1]: 63% and 79%
Population Hoechst High Intensity Objects (%) [1]: 1% and 3%
Population Membrane Permeable-Phenotype (%) [1]: 8% and 9%
Population Mitochondria Different-Phenotype (%) [1]: 3% and 5%
Population Mitotic Cells (%) [1]: 14% and 0%
Population Normal (%) [1]: 98% and 96%
Population Pyknosed Nuclei (%) [1]: 8% and 4%
Population Tubulin-Different-Phenotype (%) [1]: 4% and 2%
Total Cell Count [1]: 259 and 130
Population Apoptotic (%) [2]: 75%
Population Fragmented Nuclei (%) [2]: 35% and 24%
Population Healthy Nuclei (%) [2]: 55% and 71%
Population Hoechst High Intensity Objects (%) [2]: 1% and 0%
Population Membrane Permeable-Phenotype (%) [2]: 3% and 1%
Population Mitochondria Different-Phenotype (%) [2]: 2%
Population Mitotic Cells (%) [2]: 25%
Population Normal (%) [2]: 98% and 99%
Population Pyknosed Nuclei (%) [2]: 9% and 3%
Population Tubulin-Different-Phenotype (%) [2]: 2% and 0%
Total Cell Count [2]: 218 and 108
Population Apoptotic (%) [3]: 86% and 83%
Population Fragmented Nuclei (%) [3]: 23% and 10%
Population Healthy Nuclei (%) [3]: 68% and 77%
Population Hoechst High Intensity Objects (%) [3]: 2% and 6%
Population Membrane Permeable-Phenotype (%) [3]: 5% and 9%
Population Mitochondria Different-Phenotype (%) [3]: 3% and 6%
Population Mitotic Cells (%) [3]: 13% and 16%
Population Normal (%) [3]: 97% and 93%
Population Pyknosed Nuclei (%) [3]: 7% and 12%
Population Tubulin-Different-Phenotype (%) [3]: 2% and 7%
Total Cell Count [3]: 289 and 158
Population Apoptotic (%) [4]: 82% and 84%
Population Fragmented Nuclei (%) [4]: 31% and 22%
Population Healthy Nuclei (%) [4]: 59% and 67%
Population Hoechst High Intensity Objects (%) [4]: 2% and 0%
Population Membrane Permeable-Phenotype (%) [4]: 3% and 4%
Population Mitochondria Different-Phenotype (%) [4]: 2% and 8%
Population Mitotic Cells (%) [4]: 17% and 15%
Population Normal (%) [4]: 97% and 100%
Population Pyknosed Nuclei (%) [4]: 8% and 9%
Population Tubulin-Different-Phenotype (%) [4]: 2% and 6%
Total Cell Count [4]: 272 and 135
Population Apoptotic (%) [5]: 86% and 85%
Population Fragmented Nuclei (%) [5]: 17% and 20%
Population Healthy Nuclei (%) [5]: 75% and 68%
Population Hoechst High Intensity Objects (%) [5]: 2% and 3%
Population Membrane Permeable-Phenotype (%) [5]: 5% and 7%
Population Mitochondria Different-Phenotype (%) [5]: 3%
Population Mitotic Cells (%) [5]: 13% and 15%
Population Normal (%) [5]: 97% and 96%
Population Pyknosed Nuclei (%) [5]: 7% and 10%
Population Tubulin-Different-Phenotype (%) [5]: 2% and 3%
Total Cell Count [5]: 397 and 201
Population Apoptotic (%) [6]: 83% and 87%
Population Fragmented Nuclei (%) [6]: 22% and 21%
Population Healthy Nuclei (%) [6]: 70% and 60%
Population Hoechst High Intensity Objects (%) [6]: 1% and 4%
Population Membrane Permeable-Phenotype (%) [6]: 6% and 4%
Population Mitochondria Different-Phenotype (%) [6]: 2% and 3%
Population Mitotic Cells (%) [6]: 16% and 12%
Population Normal (%) [6]: 98% and 95%
Population Pyknosed Nuclei (%) [6]: 7% and 17%
Population Tubulin-Different-Phenotype (%) [6]: 2% and 6%
Total Cell Count [6]: 347 and 188

CC(F)(F)CN1CCOc2c(nn(-c3ccccc3Cl)c2-c2ccc(Cl)cc2)C1=O
Population Apoptotic (%) [1]: 81% and 100%
Population Healthy Nuclei (%) [1]: 53% and 71%
Population Hoechst High Intensity Objects (%) [1]: 2% and 0%
Population Membrane Permeable-Phenotype (%) [1]: 3%
Population Mitotic Cells (%) [1]: 18% and 0%
Population Normal (%) [1]: 97% and 99%
Population Tubulin-Different-Phenotype (%) [1]: 8% and 4%
Total Cell Count [1]: 219 and 121
Population Apoptotic (%) [2]: 83% and 60%
Population Healthy Nuclei (%) [2]: 62% and 71%
Population Hoechst High Intensity Objects (%) [2]: 1%
Population Membrane Permeable-Phenotype (%) [2]: 10%
Population Mitotic Cells (%) [2]: 16% and 40%
Population Normal (%) [2]: 98%
Population Tubulin-Different-Phenotype (%) [2]: 14% and 5%
Total Cell Count [2]: 216 and 130
Population Apoptotic (%) [3]: 95% and 90%
Population Healthy Nuclei (%) [3]: 55% and 71%
Population Hoechst High Intensity Objects (%) [3]: 4% and 1%
Population Membrane Permeable-Phenotype (%) [3]: 9%
Population Mitotic Cells (%) [3]: 4% and 10%
Population Normal (%) [3]: 95% and 98%
Population Tubulin-Different-Phenotype (%) [3]: 6% and 13%
Total Cell Count [3]: 246 and 155
Population Apoptotic (%) [4]: 70% and 80%
Population Healthy Nuclei (%) [4]: 63% and 77%
Population Hoechst High Intensity Objects (%) [4]: 1%
Population Mitotic Cells (%) [4]: 29% and 20%
Population Normal (%) [4]: 98%
Population Tubulin-Different-Phenotype (%) [4]: 7% and 5%
Total Cell Count [4]: 248 and 154
Population Apoptotic (%) [5]: 94% and 89%
Population Healthy Nuclei (%) [5]: 66% and 69%
Population Hoechst High Intensity Objects (%) [5]: 4% and 1%
Population Membrane Permeable-Phenotype (%) [5]: 6% and 7%
Population Mitotic Cells (%) [5]: 5% and 10%
Population Normal (%) [5]: 95% and 98%
Population Tubulin-Different-Phenotype (%) [5]: 3% and 6%
Total Cell Count [5]: 333 and 203
Population Apoptotic (%) [6]: 96% and 88%
Population Healthy Nuclei (%) [6]: 68% and 72%
Population Hoechst High Intensity Objects (%) [6]: 1% and 4%
Population Membrane Permeable-Phenotype (%) [6]: 8%
Population Mitotic Cells (%) [6]: 3% and 11%
Population Normal (%) [6]: 98% and 95%
Population Tubulin-Different-Phenotype (%) [6]: 6% and 4%
Total Cell Count [6]: 322 and 204
